Reference: ChEMBL document CHEMBL1121550, “Amino acid and dipeptide derivatives of daunorubicin. 1. Synthesis, physicochemical properties, and lysosomal digestion” (J Med Chem, 1980)

Experiments:
Nucleic Acid [1] = assay: Maximal binding (nmax) sites to herring sperm DNA. Estimated from Scatchard plots; type: nucleic-acid assay; details: Clupeidae
Procedure, shortened: (§1)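 Spectral titration: drug at 200 µg/mL in PBS pH 7.4 (NaCl 137 mM, KCl 3 mM, Na2HPO4 8 mM, KH2PO4 1.5 mM) titrated with 0.05–2.00 mL highly polymerized herring sperm DNA (2.34 mg/mL in 0.9% NaCl), made to 4.0 mL. Free and bound drug estimated from absorbance at 475 nm; Scatchard plot (nx/Df vs nx) yields Ka and nmax.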

Nucleic Acid [2] = assay: Apparent binding affinity to herring sperm DNA at 25 degree Celsius in PBS buffer with pH 7.4; type: nucleic-acid assay; details: Clupeidae; procedure, shortened: as §1

SMILES | Maximal binding (Nucleic Acid [1]) | Ka (Nucleic Acid [2]) [M⁻¹]
COc1cccc2c1C(=O)c1c(O)c3c(c(O)c1C2=O)C[C@@](O)(C(C)=O)C[C@@H]3O[C@H]1C[C@H](N)[C@H](O)[C@H](C)O1 | 0.16 | 310000
COc1cccc2c1C(=O)c1c(O)c3c(c(O)c1C2=O)C[C@@](O)(C(C)=O)C[C@@H]3OC1CC(NC(=O)C(N)C(C)C)C(O)C(C)O1 (stereo partly drawn) | 0.18 | 110000
COc1cccc2c1C(=O)c1c(O)c3c(c(O)c1C2=O)C[C@@](O)(C(C)=O)C[C@@H]3OC1CC(NC(=O)C(CC(C)C)NC(=O)CN)C(O)C(C)O1 (stereo partly drawn) | 0.14 | 30000
COc1cccc2c1C(=O)c1c(O)c3c(c(O)c1C2=O)C[C@@](O)(C(C)=O)C[C@@H]3OC1CC(NC(=O)CN)C(O)C(C)O1 (stereo partly drawn) | 0.16 | 130000
COc1cccc2c1C(=O)c1c(O)c3c(c(O)c1C2=O)C[C@@](O)(C(C)=O)C[C@@H]3O[C@H]1C[C@H](NC(=O)[C@H](C)N)[C@H](O)[C@H](C)O1 | 0.19 | 90000
CCC(C)C(N)C(=O)NC1CC(O[C@H]2C[C@](O)(C(C)=O)Cc3c(O)c4c(c(O)c32)C(=O)c2c(OC)cccc2C4=O)OC(C)C1O (stereo partly drawn) | 0.19 | 110000

Other lines, results leading:

Maximal binding (Nucleic Acid [1]) | Ka (Nucleic Acid [2]) [M⁻¹] | SMILES
0.2 | 130000 | COc1cccc2c1C(=O)c1c(O)c3c(c(O)c1C2=O)C[C@@](O)(C(C)=O)C[C@@H]3OC1CC(NC(=O)C(N)CC(C)C)C(O)C(C)O1 (stereo partly drawn)
0.17 | 20000 | COc1cccc2c1C(=O)c1c(O)c3c(c(O)c1C2=O)C[C@@](O)(C(C)=O)C[C@@H]3O[C@H]1C[C@H](NC(=O)[C@H](CC(C)C)NC(=O)[C@H](C)N)[C@H](O)[C@H](C)O1
0.12 | 40000 | COc1cccc2c1C(=O)c1c(O)c3c(c(O)c1C2=O)C[C@@](O)(C(C)=O)C[C@@H]3O[C@H]1C[C@H](NC(=O)[C@H](C)NC(=O)[C@@H](N)CC(C)C)[C@H](O)[C@H](C)O1
